This note sets out measurements from ChEMBL document CHEMBL1134636, “Structure-activity studies on nociceptin analogues: ORL1 receptor binding and biological activity of cyclic disulfide-containing analogues of nociceptin peptides” (J Med Chem, 2001).

Peptide text beside a SMILES is read from it.

In experiment [1] the target is T1, Nociceptin receptor (Homo sapiens, UniProt P41146). Briefly: Efficacy for human ORL1 receptor expressing HEK293 cells. The experiment is classed as functional, cell-based. An outline of the steps: (§1)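 Membranes from HEK-293 cells expressing human ORL1 (10 μg) were incubated for 30 min at 24 °C with peptides (0.01 nM to 10 μM) in 20 mM HEPES pH 7.4 with 100 mM NaCl, 10 mM MgCl₂, 1 mM EDTA, 5 μM GDP and 400 pM [³⁵S]GTPγS. Binding was read with WGA-coated SPA beads.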

Experiment [2] has as its target T1, Nociceptin receptor. Kind of experiment: Efficacy for human ORL1 receptor expressing HEK293 cell membrane. The experiment is classed as functional, cell-based. An outline of the steps: as §1
Experiment [3] deals with T1, Nociceptin receptor. Kind of experiment: Displacement of [3H]NC from human ORL1 receptor expressing HEK293 cell membrane. The experiment is classed as cell membranes.

T1 sequence (P41146 whole entry): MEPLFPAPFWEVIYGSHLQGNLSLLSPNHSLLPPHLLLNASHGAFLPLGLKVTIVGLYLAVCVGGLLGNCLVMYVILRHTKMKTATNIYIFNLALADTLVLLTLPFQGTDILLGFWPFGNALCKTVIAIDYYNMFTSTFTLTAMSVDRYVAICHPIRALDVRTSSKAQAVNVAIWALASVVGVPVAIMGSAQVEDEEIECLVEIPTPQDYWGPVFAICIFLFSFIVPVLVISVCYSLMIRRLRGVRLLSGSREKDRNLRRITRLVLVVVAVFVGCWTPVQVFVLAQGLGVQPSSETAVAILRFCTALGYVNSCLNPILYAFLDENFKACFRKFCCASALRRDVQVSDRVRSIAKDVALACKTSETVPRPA

Regarding `C[C@H](NC(=O)[C@H](CS)NC(=O)[C@H](CCCCN)NC(=O)[C@H](CCCN=C(N)N)NC(=O)[C@H](C)NC(=O)[C@H](CS)NC(=O)[C@@H](NC(=O)[C@H](Cc1ccccc1)NC(=O)CNC(=O)CNC(=O)[C@@H](N)Cc1ccccc1)[C@@H](C)O)C(=O)N[C@@H](CCCN=C(N)N)C(=O)N[C@@H](CCCCN)C(N)=O` (H-FGGFTCARKCARK-NH2), the EC50 (as a rule, the midpoint of the concentration-response curve) at Nociceptin receptor [1] amounted to 29.7 nM. On Nociceptin receptor [2], the Emax (in general, the size of the effect at its maximum, as opposed to the concentration needed) is 94%. The half-inhibitory concentration (IC50) (usually the concentration at which inhibition is half-maximal) at Nociceptin receptor [3] stood at 3.03 nM.
Compound `CC(C)C[C@H](NC(=O)[C@H](CCCCN)NC(=O)[C@H](CCCN=C(N)N)NC(=O)[C@H](C)NC(=O)[C@H](CO)NC(=O)[C@H](CCCCN)NC(=O)[C@H](CCCN=C(N)N)NC(=O)[C@H](C)NC(=O)CNC(=O)[C@@H](NC(=O)[C@H](Cc1ccccc1)NC(=O)CNC(=O)CNC(=O)[C@@H](N)Cc1ccccc1)[C@@H](C)O)C(N)=O` (H-FGGFTGARKSARKL-NH2) yielded an EC50 at Nociceptin receptor [1] of 1.97 nM. The same compound returned an Emax on Nociceptin receptor [2] of 105%. The IC50 at Nociceptin receptor [3] came to 0.52 nM.
For `C[C@@H](O)[C@H](NC(=O)[C@H](Cc1ccccc1)NC(=O)CNC(=O)CNC(=O)[C@@H](N)Cc1ccccc1)C(=O)NCC(=O)N[C@@H](CS)C(=O)N[C@@H](CCCN=C(N)N)C(=O)N[C@@H](CCCCN)C(=O)N[C@@H](CO)C(=O)N[C@@H](CS)C(=O)N[C@@H](CCCN=C(N)N)C(=O)N[C@@H](CCCCN)C(N)=O` (H-FGGFTGCRKSCRK-NH2), the concentration for a half-maximal effect (EC50) on Nociceptin receptor [1] was 26.3 nM. Moreover, the Emax at Nociceptin receptor [2] was 99%. The IC50 at Nociceptin receptor [3] was 8.7 nM.
In the same order, the values of `C[C@H](NC(=O)[C@@H]1CSSC[C@H](NC(=O)[C@@H](NC(=O)[C@H](Cc2ccccc2)NC(=O)CNC(=O)CNC(=O)[C@@H](N)Cc2ccccc2)[C@@H](C)O)C(=O)N[C@@H](C)C(=O)N[C@@H](CCCNC(=N)N)C(=O)N[C@@H](CCCCN)C(=O)N1)C(=O)N[C@@H](CCCNC(=N)N)C(=O)N[C@@H](CCCCN)C(N)=O` (HELM PEPTIDE1{F.G.G.F.T.C.A.R.K.C.A.R.K.[am]}$PEPTIDE1,PEPTIDE1,6:R3-10:R3$$$V2.0) are 31.3 nM, 99% and 0.833 nM.
At Nociceptin receptor [1], `C[C@@H]1NC(=O)[C@H](CO)NC(=O)[C@H](CCCCN)NC(=O)[C@H](CCCNC(=N)N)NC(=O)[C@@H](NC(=O)CNC(=O)[C@@H](NC(=O)[C@H](Cc2ccccc2)NC(=O)CNC(=O)CNC(=O)[C@@H](N)Cc2ccccc2)[C@@H](C)O)CSSC[C@@H](C(N)=O)NC(=O)[C@H](CCCCN)NC(=O)[C@H](CCCNC(=N)N)NC1=O` (HELM PEPTIDE1{F.G.G.F.T.G.C.R.K.S.A.R.K.C.[am]}$PEPTIDE1,PEPTIDE1,7:R3-14:R3$$$V2.0) had an EC50 of 25 nM. For the same compound, at Nociceptin receptor [3], the IC50 came out at 4.97 nM.
On Nociceptin receptor [1], `C[C@@H](O)[C@H](NC(=O)[C@H](Cc1ccccc1)NC(=O)CNC(=O)CNC(=O)[C@@H](N)Cc1ccccc1)C(=O)NCC(=O)N[C@H]1CSSC[C@@H](C(=O)N[C@@H](CCCN=C(N)N)C(=O)N[C@@H](CCCCN)C(N)=O)NC(=O)[C@H](CO)NC(=O)[C@H](CCCCN)NC(=O)[C@H](CCCN=C(N)N)NC1=O` (HELM PEPTIDE1{F.G.G.F.T.G.C.R.K.S.C.R.K.[am]}$PEPTIDE1,PEPTIDE1,7:R3-11:R3$$$V2.0) had a concentration for a half-maximal effect (EC50) of 156 nM. The compound further had an Emax on Nociceptin receptor [2] of 120%. This compound had an IC50 at Nociceptin receptor [3] of 3.04 nM.
